{"source": "ChEMBL document CHEMBL1156926", "about": "“CoMFA analysis of tgDHFR and rlDHFR based on antifolates with 6-5 fused ring system using the all-orientation search (AOS) routine and a modified cross-validated r(2)-guided region selection (q(2)-GRS) routine and its initial application” (Bioorg Med Chem, 2010)", "key": {"[1]": {"target": "T1, Dihydrofolate reductase (Rattus norvegicus, UniProt Q920D2)", "T1 sequence (Q920D2 whole entry)": "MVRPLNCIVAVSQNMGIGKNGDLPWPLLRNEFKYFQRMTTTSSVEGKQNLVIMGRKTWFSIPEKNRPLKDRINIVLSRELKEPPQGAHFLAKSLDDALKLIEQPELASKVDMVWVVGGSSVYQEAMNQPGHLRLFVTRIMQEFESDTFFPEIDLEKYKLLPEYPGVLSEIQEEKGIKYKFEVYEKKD", "assay": "Inhibition of rat liver DHFR by spectrophotometric assay"}, "[2]": {"system": "Toxoplasma gondii", "settings": "RH, 50 mg/kg"}, "[3]": {"system": "Toxoplasma gondii", "settings": "RH, 50 mg/kg", "remark": "listed apart in the source"}, "[4]": {"target": "T1, Dihydrofolate reductase", "assay": "Inhibition of rat liver DHFR using dihydrofolic acid substrate and NADPH cofactor by spectrophotometric assay"}, "[5]": {"target": "T2, Bifunctional dihydrofolate reductase-thymidylate synthase (Toxoplasma gondii, UniProt Q07422)", "T2 sequence (Q07422 whole entry)": "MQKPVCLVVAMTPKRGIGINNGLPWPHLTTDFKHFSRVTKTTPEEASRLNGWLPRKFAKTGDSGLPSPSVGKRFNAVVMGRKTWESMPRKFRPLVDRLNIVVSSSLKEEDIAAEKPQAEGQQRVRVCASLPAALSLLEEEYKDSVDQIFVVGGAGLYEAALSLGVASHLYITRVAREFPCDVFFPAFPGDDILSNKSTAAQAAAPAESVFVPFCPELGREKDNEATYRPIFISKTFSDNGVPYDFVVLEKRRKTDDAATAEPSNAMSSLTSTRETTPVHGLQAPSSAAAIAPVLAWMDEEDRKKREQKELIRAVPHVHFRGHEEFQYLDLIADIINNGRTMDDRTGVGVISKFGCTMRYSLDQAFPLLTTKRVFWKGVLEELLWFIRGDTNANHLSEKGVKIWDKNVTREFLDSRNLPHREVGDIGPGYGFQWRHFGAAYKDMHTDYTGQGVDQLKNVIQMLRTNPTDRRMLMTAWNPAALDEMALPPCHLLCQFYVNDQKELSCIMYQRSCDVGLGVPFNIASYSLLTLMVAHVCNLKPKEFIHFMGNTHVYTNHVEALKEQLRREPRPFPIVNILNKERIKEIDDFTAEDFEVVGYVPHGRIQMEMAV", "assay": "Inhibition of Toxoplasma gondii DHFR by spectrophotometric assay"}, "[6]": {"system": "Toxoplasma gondii", "assay": "Antimicrobial activity against Toxoplasma gondii RH infected in BALB/c mouse assessed as mouse survival at 50 mg/kg, ip after 5 days", "assay_type": "functional", "settings": "route intraperitoneal"}, "[7]": {"system": "Toxoplasma gondii", "assay": "Antimicrobial activity against Toxoplasma gondii RH infected in BALB/c mouse assessed as reduction of parasite level at 50 mg/kg, ip relative to untreated control", "assay_type": "functional", "settings": "route intraperitoneal", "procedure,_shortened": "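Female BALB/c mice (18-20 g) inoculated i.p. with 5 × 10³ cultured RH trophozoites. Treatment began 4 h after inoculation: 50 mg/kg/day i.p. (amount injected). Where folic acid was used, it was given in drinking water at 10 microgram/ml. Survival was recorded to day 5 and mice were harvested on day 6. Parasites in peritoneal exudate were counted per 1000x field (10 microliters spread over 1 cm²).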"}, "[8]": {"target": "T3, Dihydrofolate reductase (Rattus norvegicus) (UniProt Q920D2)", "T3 sequence (whole entry)": "T1 sequence (Q920D2 whole entry)", "settings": "24.6 uM"}, "[9]": {"target": "T2, Bifunctional dihydrofolate reductase-thymidylate synthase", "assay": "Inhibition of Toxoplasma gondii DHFR using dihydrofolic acid substrate and NADPH cofactor by spectrophotometric assay"}}, "note": "pIC50: −log10 of the molar value. The source made the active and inactive calls. The rule behind the calls is not given here."}
{"compound": "Nc1nc(N)c2c(CNc3cccc4c3CCCC4)c[nH]c2n1", "values": [{"measurement": "pIC50", "setting": "[1]", "value": 4.23}]}
{"compound": "Cc1cccc(C)c1Sc1[nH]c2nc(N)nc(N)c2c1C", "note": "[listing 1 of 2 here]", "values": [{"measurement": "inhibition", "setting": "[2]", "value": "Active"}, {"measurement": "inhibition", "setting": "[3]", "value": "Active"}]}
{"compound": "Cc1cc(C)cc(Sc2[nH]c3nc(N)nc(N)c3c2C)c1", "values": [{"measurement": "pIC50", "setting": "[4]", "value": 5.12}]}
{"compound": "Nc1nc(N)c2c(CCCc3ccc(OCc4ccccc4)cc3)c[nH]c2n1", "values": [{"measurement": "pIC50", "setting": "[1]", "value": 6.18}, {"measurement": "pIC50", "setting": "[5]", "value": 5.80}]}
{"compound": "Cc1[nH]c2nc(N)nc(N)c2c1Sc1ccc(Cl)cc1Cl", "values": [{"measurement": "pIC50", "setting": "[1]", "value": 4.46}, {"measurement": "pIC50", "setting": "[5]", "value": 4.55}]}
{"compound": "Cc1cccc(C)c1Sc1[nH]c2nc(N)nc(N)c2c1C", "note": "[listing 2 of 2 here]", "values": [{"measurement": "pIC50", "setting": "[4]", "value": 6.41}, {"measurement": "survival at 50 mg/kg", "setting": "[6]; Toxoplasma gondii, RH, ip, 120 h", "value": 100, "unit": "%"}, {"measurement": "fold change (FC)", "setting": "[7]", "value": ">2"}]}
{"compound": "Cc1[nH]c2nc(N)nc(N)c2c1Sc1cccc2c1CCCC2", "values": [{"measurement": "pIC50", "setting": "[1]", "value": 4.40}]}
{"compound": "COc1ccc(OC)c(Sc2c(C)[nH]c3nc(N)nc(N)c23)c1", "values": [{"measurement": "pIC50", "setting": "[1]", "value": "< 4.34"}, {"measurement": "pIC50", "setting": "[5]", "value": 4.06}]}
{"compound": "Nc1nc(N)c2c(CSc3cccc(Oc4ccccc4)c3)coc2n1", "values": [{"measurement": "pIC50", "setting": "[1]", "value": 4.41}, {"measurement": "pIC50", "setting": "[5]", "value": 4.72}]}
{"compound": "Nc1nc(N)c2c(CNc3cccc4cc5ccccc5cc34)coc2n1", "values": [{"measurement": "pIC50", "setting": "[1]", "value": "< 4.29"}]}
{"compound": "Nc1nc(N)c2c(CSc3ccc4c(c3)CCCC4)c[nH]c2n1", "values": [{"measurement": "pIC50", "setting": "[1]", "value": 4.08}, {"measurement": "pIC50", "setting": "[5]", "value": 5.04}]}
{"compound": "Nc1nc(N)c2c(CCCc3cc(Cl)ccc3Cl)c[nH]c2n1", "values": [{"measurement": "pIC50", "setting": "[1]", "value": 5.32}]}
{"compound": "COc1cc(CCCc2c[nH]c3nc(N)nc(N)c23)cc(OC)c1OC", "values": [{"measurement": "pIC50", "setting": "[1]", "value": 5.32}]}
{"compound": "COc1cc(Sc2[nH]c3nc(N)nc(N)c3c2C)cc(OC)c1OC", "values": [{"measurement": "pIC50", "setting": "[4]", "value": "< 4.61"}, {"measurement": "inhibition", "setting": "[8]", "value": 12, "unit": "%"}]}
{"compound": "Cc1c(Sc2cc(Cl)c(Cl)cc2Cl)[nH]c2nc(N)nc(N)c12", "values": [{"measurement": "pIC50", "setting": "[4]", "value": 5.52}, {"measurement": "pIC50", "setting": "[9]", "value": 6.67}]}
{"compound": "CCn1c2ccccc2c2cc(NCc3coc4nc(N)nc(N)c34)ccc21", "values": [{"measurement": "pIC50", "setting": "[1]", "value": 4.90}, {"measurement": "pIC50", "setting": "[5]", "value": 5.35}]}
{"compound": "Cc1[nH]c2nc(N)nc(N)c2c1Sc1cccc(Cl)c1", "values": [{"measurement": "pIC50", "setting": "[1]", "value": 4.19}]}
{"compound": "CCn1c2ccccc2c2cc(N(C)Cc3coc4nc(N)nc(N)c34)ccc21", "values": [{"measurement": "pIC50", "setting": "[1]", "value": 4.61}, {"measurement": "pIC50", "setting": "[5]", "value": 4.65}]}
{"compound": "COc1ccc(-c2nc3nc(N)nc(N)c3[nH]2)c([N+](=O)[O-])c1OC", "values": [{"measurement": "pIC50", "setting": "[1]", "value": "< 4.60"}]}
{"compound": "Nc1nc(N)c2c(CSc3cccc4c3CCCC4)c[nH]c2n1", "values": [{"measurement": "pIC50", "setting": "[1]", "value": 5.52}, {"measurement": "pIC50", "setting": "[5]", "value": 6.09}]}
{"compound": "Nc1nc(N)c2c(CSc3ccc(-c4ccccc4)cc3)coc2n1", "values": [{"measurement": "pIC50", "setting": "[1]", "value": 3.45}, {"measurement": "pIC50", "setting": "[5]", "value": 4.10}]}
{"compound": "COc1ccc(OC)c(NCc2nc3c(N)nc(N)nc3[nH]2)c1", "values": [{"measurement": "pIC50", "setting": "[1]", "value": "< 4.54"}]}
{"compound": "Cc1[nH]c2nc(N)nc(N)c2c1Sc1ccc(Cl)cc1", "values": [{"measurement": "pIC50", "setting": "[1]", "value": 4.43}]}
{"compound": "Nc1nc(N)c2c(CCCc3ccc4c(c3)CCCC4)c[nH]c2n1", "values": [{"measurement": "pIC50", "setting": "[1]", "value": 5.96}]}
{"compound": "Cc1cccc(C)c1Sc1[nH]c2nc(N)nc(N)c2c1C.Cl", "values": [{"measurement": "Survival", "setting": "[6]", "value": 100, "unit": "%"}]}
{"compound": "Nc1nc(N)c2c(CSc3ccccc3-c3ccccc3)coc2n1", "values": [{"measurement": "pIC50", "setting": "[1]", "value": 4.31}, {"measurement": "pIC50", "setting": "[5]", "value": 3.98}]}
{"compound": "Nc1nc(N)c2c(CSc3ccccc3Oc3ccccc3)coc2n1", "values": [{"measurement": "pIC50", "setting": "[1]", "value": 4.74}, {"measurement": "pIC50", "setting": "[5]", "value": 4.42}]}
{"compound": "Cc1c(Sc2ccc3ccccc3c2)[nH]c2nc(N)nc(N)c12", "values": [{"measurement": "pIC50", "setting": "[4]", "value": 5.09}, {"measurement": "pIC50", "setting": "[9]", "value": 5.80}]}
{"compound": "COc1ccc(OC)c(CCCc2c[nH]c3nc(N)nc(N)c23)c1", "values": [{"measurement": "pIC50", "setting": "[1]", "value": 4.93}]}
{"compound": "Nc1nc(N)c2c(CCCc3ccccc3)c[nH]c2n1", "values": [{"measurement": "pIC50", "setting": "[1]", "value": 5.07}, {"measurement": "pIC50", "setting": "[5]", "value": 5.57}]}
{"compound": "Nc1nc(N)c2c(CSc3cccc(-c4ccccc4)c3)coc2n1", "values": [{"measurement": "pIC50", "setting": "[1]", "value": 4.51}, {"measurement": "pIC50", "setting": "[5]", "value": 4.64}]}
{"compound": "Nc1nc(N)c2c(CSc3ccc(Oc4ccccc4)cc3)coc2n1", "values": [{"measurement": "pIC50", "setting": "[1]", "value": 4.19}]}
{"compound": "Cc1[nH]c2nc(N)nc(N)c2c1Sc1ccccc1", "values": [{"measurement": "pIC50", "setting": "[1]", "value": "< 4.48"}, {"measurement": "pIC50", "setting": "[5]", "value": 4.09}]}
{"compound": "Nc1nc(N)c2c(CNc3ccc4c(c3)Cc3ccccc3-4)coc2n1", "values": [{"measurement": "pIC50", "setting": "[1]", "value": "< 5.00"}]}
{"compound": "Nc1nc(N)c2c(CNc3ccc4c(c3)C(O)c3ccccc3-4)coc2n1", "note": "(stereo unspecified)", "values": [{"measurement": "pIC50", "setting": "[1]", "value": "< 4.89"}, {"measurement": "pIC50", "setting": "[5]", "value": 4.20}]}
